Reference: PMC3062473 (ChemMedChem, 2010)

Legend:
Caspase 6 = target: T1, Caspase 6 (Homo sapiens, UniProt P55212); assay: Reaction Biology caspase panel; type: biochemical
T1 sequence (P55212 24-179 limits assumed): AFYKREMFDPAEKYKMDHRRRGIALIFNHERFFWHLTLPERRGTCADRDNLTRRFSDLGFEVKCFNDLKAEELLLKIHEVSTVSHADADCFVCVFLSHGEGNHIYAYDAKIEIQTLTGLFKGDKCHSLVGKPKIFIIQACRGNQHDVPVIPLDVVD
T1 sequence (P55212 194-293 limits assumed): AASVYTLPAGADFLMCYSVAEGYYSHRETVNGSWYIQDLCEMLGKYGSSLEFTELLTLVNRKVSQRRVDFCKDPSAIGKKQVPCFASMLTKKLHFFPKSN

Caspase 7 = target: T2, Caspase 7 (Homo sapiens, UniProt P55210); assay: Reaction Biology caspase panel; type: biochemical
T2 sequence (P55210 24-198 limits assumed): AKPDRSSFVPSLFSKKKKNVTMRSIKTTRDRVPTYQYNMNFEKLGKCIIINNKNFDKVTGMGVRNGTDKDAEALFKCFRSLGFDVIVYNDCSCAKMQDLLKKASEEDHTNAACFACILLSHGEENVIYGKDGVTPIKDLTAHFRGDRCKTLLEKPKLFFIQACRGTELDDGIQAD
T2 sequence (P55210 207-303 limits assumed): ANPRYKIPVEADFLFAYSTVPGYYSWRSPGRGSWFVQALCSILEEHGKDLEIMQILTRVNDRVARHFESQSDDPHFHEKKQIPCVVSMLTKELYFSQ

[1] = Aqueous degradation study by LCMS over 96 hours; type: physicochemical; settings: for aqueous stability (in words): up to 96 hours
Microsomal stability = type: in vitro ADME, human; settings: for microsomal CLint / half-life: human, liver microsomes; for half-life: Microsomal Stability t1/2, human liver microsomes
Procedure, shortened: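 Human microsomal stability, profiled by a contract lab alongside internal control compounds. Includes minus-NADPH and minus-compound control incubations.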

[2] = Bi-directional Caco-2 permeability; type: in vitro ADME; settings: human
Procedure, shortened: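 Contract-lab bidirectional Caco-2 permeability. Run as three separate experiments, each with two separate internal control groups.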

[3] = Plasma protein binding, equilibrium dialysis in 100% plasma; type: in vitro ADME, human; settings: human, plasma (100%)
Pgp = Pgp (Homo sapiens, UniProt P08183); assay: Caco-2 permeability in the presence of verapamil; type: in vitro ADME; settings: Caco-2 control experiment with verapamil
caspase 1 [4] = target: T3, caspase 1 (Homo sapiens, UniProt P29466); assay: Caspase 1 fluorescence assay, Ac-LEHD-AMC substrate, 2 nM enzyme; type: biochemical
T3 sequence (P29466 120-297 limits assumed): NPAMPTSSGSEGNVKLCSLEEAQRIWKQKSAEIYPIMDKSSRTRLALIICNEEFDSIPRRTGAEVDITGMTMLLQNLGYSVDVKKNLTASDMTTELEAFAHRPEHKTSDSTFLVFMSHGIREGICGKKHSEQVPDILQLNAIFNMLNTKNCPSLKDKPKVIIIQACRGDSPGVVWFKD
T3 sequence (P29466 317-404 limits assumed): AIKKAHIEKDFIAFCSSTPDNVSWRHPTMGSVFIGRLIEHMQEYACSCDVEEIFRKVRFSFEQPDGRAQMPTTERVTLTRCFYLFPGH
Procedure, shortened: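 Compound added from DMSO as a 12-point duplicate titration (0.65 pM to 57.5 μM) and preincubated 15 min at RT. Then 5 μM Ac-LEHD-AMC final was added and the initial rate followed 20 min at RT (ex 340/em 450 nm). Percent inhibition was taken against median uninhibited and uncatalyzed controls, with a four-parameter Hill fit.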

Caspase 14 = target: T4, Caspase 14 (Homo sapiens, UniProt P31944); assay: Reaction Biology caspase panel; type: biochemical
T4 sequence (P31944 6-146 limits assumed): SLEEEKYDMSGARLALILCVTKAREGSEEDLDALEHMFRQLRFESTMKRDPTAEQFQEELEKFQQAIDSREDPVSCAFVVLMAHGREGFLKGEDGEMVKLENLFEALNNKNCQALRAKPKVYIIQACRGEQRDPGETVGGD
T4 sequence (P31944 153-242 limits assumed): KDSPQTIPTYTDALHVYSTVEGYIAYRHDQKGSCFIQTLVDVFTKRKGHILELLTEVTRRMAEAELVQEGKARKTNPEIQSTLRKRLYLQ

Caspase 8 = Caspase 8 (Homo sapiens, UniProt Q14790); assay: Reaction Biology caspase panel; type: biochemical
Caspase 5 = target: T5, Caspase 5 (Homo sapiens, UniProt P51878); assay: Reaction Biology caspase panel; type: biochemical
T5 sequence (P51878 137-327 limits assumed): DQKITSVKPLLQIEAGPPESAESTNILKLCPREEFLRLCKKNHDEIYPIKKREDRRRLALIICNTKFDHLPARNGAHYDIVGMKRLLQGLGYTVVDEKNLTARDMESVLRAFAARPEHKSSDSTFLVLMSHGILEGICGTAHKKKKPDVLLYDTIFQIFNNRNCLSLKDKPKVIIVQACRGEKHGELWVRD
T5 sequence (P51878 347-434 limits assumed): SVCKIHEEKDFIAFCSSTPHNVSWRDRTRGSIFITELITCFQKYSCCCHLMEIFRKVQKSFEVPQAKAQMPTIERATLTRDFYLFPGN

Caspase 9 = target: T6, Caspase 9 (Homo sapiens, UniProt P55211); assay: Reaction Biology caspase panel; type: biochemical
T6 sequence (P55211 1-315 limits assumed): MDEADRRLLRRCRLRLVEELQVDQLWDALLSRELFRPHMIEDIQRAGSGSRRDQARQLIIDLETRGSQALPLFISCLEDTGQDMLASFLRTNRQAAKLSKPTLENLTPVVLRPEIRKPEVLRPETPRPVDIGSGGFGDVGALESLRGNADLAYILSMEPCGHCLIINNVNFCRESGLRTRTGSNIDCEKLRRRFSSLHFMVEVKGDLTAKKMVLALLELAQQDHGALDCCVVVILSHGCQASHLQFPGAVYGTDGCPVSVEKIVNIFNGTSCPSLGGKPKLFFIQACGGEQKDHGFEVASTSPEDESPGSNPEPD
T6 sequence (P55211 331-416 limits assumed): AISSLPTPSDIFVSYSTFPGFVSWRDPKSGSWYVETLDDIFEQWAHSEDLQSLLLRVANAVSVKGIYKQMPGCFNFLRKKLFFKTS

Caspase 3 = target: T7, Caspase 3 (Homo sapiens, UniProt P42574); assay: Reaction Biology caspase panel; type: biochemical
T7 sequence (P42574 29-175 limits assumed): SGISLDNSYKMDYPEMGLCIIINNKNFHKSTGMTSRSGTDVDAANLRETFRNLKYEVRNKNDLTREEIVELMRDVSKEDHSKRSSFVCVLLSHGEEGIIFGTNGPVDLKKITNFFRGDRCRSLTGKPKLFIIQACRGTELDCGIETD
T7 sequence (P42574 176-277 limits assumed): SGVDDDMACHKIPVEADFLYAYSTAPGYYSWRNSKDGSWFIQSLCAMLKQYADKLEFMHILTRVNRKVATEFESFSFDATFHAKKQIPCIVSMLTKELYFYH

Caspase 10 = target: T8, Caspase 10 (Homo sapiens, UniProt Q92851); assay: Reaction Biology caspase panel; type: biochemical
T8 sequence (Q92851 220-415 limits assumed): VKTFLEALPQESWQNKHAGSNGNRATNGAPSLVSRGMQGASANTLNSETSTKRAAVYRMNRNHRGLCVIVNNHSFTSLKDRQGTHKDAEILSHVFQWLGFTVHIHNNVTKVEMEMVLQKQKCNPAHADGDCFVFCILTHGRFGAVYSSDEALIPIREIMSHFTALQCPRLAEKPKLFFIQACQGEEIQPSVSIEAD
T8 sequence (Q92851 416-521 limits assumed): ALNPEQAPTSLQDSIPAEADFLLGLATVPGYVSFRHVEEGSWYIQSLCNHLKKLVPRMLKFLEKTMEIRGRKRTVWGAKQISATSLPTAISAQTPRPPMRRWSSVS

caspase 1 [5] = target: T3, caspase 1; assay: Reaction Biology caspase panel; type: biochemical
Caspase 4 = target: T9, Caspase 4 (Homo sapiens, UniProt P49662); assay: Reaction Biology caspase panel; type: biochemical
T9 sequence (P49662 81-270 limits assumed): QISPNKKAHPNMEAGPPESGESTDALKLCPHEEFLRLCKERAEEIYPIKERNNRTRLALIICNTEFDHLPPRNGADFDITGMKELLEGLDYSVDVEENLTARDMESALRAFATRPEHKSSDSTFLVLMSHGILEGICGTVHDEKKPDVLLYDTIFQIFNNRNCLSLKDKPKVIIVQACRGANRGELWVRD
T9 sequence (P49662 290-377 limits assumed): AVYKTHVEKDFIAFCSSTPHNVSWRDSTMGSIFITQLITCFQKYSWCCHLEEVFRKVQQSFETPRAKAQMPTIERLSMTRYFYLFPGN

Chain of Caspase 8 (Q14790 217-374 limits assumed): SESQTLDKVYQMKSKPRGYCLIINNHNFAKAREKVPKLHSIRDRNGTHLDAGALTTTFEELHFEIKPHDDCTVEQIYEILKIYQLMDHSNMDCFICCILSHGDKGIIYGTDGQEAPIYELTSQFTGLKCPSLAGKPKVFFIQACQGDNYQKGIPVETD
Chain of Caspase 8 (Q14790 385-479 limits assumed): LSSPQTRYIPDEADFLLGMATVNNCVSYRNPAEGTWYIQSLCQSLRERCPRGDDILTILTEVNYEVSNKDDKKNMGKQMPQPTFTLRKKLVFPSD
Chain of Pgp (P08183 whole entry): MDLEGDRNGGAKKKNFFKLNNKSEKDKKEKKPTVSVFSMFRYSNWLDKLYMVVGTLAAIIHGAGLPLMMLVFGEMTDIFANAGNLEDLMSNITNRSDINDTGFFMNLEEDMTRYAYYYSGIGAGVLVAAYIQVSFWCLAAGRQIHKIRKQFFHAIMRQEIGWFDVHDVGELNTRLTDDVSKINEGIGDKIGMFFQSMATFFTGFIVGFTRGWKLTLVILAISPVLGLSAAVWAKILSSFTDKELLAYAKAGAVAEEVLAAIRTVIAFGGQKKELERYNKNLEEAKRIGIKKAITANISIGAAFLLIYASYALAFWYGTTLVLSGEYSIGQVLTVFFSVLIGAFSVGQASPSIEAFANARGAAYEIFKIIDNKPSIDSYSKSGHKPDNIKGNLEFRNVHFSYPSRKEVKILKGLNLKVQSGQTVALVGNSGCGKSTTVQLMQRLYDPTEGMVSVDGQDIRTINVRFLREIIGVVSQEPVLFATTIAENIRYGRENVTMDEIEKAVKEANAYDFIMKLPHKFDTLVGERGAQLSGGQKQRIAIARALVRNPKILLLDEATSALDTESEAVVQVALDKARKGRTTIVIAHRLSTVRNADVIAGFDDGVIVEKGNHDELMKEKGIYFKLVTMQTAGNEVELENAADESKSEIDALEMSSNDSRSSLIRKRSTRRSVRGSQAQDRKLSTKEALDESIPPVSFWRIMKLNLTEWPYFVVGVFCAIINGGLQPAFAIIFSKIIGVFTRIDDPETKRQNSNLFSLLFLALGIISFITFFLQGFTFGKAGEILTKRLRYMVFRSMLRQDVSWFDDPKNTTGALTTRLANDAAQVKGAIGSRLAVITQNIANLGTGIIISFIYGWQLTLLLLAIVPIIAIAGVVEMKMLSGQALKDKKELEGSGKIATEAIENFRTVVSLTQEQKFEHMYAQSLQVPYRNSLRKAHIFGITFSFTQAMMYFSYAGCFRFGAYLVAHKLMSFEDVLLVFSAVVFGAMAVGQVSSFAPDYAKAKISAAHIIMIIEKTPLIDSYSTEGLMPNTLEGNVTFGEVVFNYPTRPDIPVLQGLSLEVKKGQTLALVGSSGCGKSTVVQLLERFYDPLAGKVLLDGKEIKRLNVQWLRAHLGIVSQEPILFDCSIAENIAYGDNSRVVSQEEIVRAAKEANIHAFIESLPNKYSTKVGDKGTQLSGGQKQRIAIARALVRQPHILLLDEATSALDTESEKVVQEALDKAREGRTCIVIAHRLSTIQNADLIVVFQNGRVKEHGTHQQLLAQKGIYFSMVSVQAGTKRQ

CC(=O)N[C@@H](CC(=O)O)C(=O)N[C@@H](CCC(=O)O)C(=O)N[C@H](C(=O)N[C@H](C=O)CC(=O)O)C(C)C [Ac-DEVD-CHO, reference compound]
IC50 (Caspase 6): 122 nM
IC50 (Caspase 7): 3.54 nM

CCO[C@@H]1OC(=O)C[C@@H]1NC(=O)[C@@H]1CCCN1C(=O)[C@@H](NC(=O)c1ccc(N)c(Cl)c1)C(C)(C)C [Compound 1, reference compound]
aqueous stability (in words) ([1]; neutral (pH 7)): moderate degradation
degradation ([1]; pH 2, after 3.5 hours): 40%
compound decomposed ([1]; water (pH 7), after 48 hours): over 50%
Microsomal Stability t1/2 (Microsomal stability; human liver microsomes, listed as VX-765): 157.2 h
microsomal CLint (Microsomal stability): 0.147 µL/min/mg
Papp A→B [2]: 0.797 ×10⁻⁶ cm/s
Papp B→A [2]: 32.7 ×10⁻⁶ cm/s
fraction unbound [3]: 0.006
substrate for Pgp efflux (Pgp): substrates for Pgp efflux

CCOC(=O)C[C@@H](C#N)NC(=O)[C@@H]1CCCN1C(=O)[C@@H](NC(=O)c1ccc(N)c(Cl)c1)C(C)(C)C [Compound 3, (S)-ethyl 3-((S)-1-((S)-2-(4-amino-3-chlorobenzamido)-3,3-dimethylbutanoyl)pyrrolidine-2-carboxamido)-3-cyanopropanoate]
IC50 (Caspase 6): > 10000 nM
IC50 (caspase 1 [4]): 145 nM
IC50 (Caspase 14): > 10000 nM
IC50 (Caspase 8): > 10000 nM
aqueous stability (in words) ([1]; acidic (pH 2)): exceptionally stable
degradation (in words) ([1]; basic (pH 8), after 22 hours): fully degraded
aqueous stability (in words) ([1]; neutral (pH 7)): exceptionally stable
IC50 (Caspase 5): 1570 nM
IC50 (Caspase 9): 1610 nM
microsomal CLint (Microsomal stability): 27.4 µL/min/mg
half-life (Microsomal stability): 0.845 h
degradation in liver microsomes without NADPH (Microsomal stability; without NADPH as a cofactor): slight degree of degradation
IC50 (Caspase 7): > 10000 nM
Papp A→B [2]: 0.445 ×10⁻⁶ cm/s
Papp B→A [2]: 9.59 ×10⁻⁶ cm/s
fraction unbound [3]: 0.071
substrate for Pgp efflux (Pgp): substrates for Pgp efflux
IC50 (Caspase 3): > 10000 nM
IC50 (Caspase 10): > 10000 nM
IC50 (caspase 1 [5]): 43.4 nM
IC50 (Caspase 4): > 10000 nM

CC(C)(C)[C@H](NC(=O)c1ccc(N)c(Cl)c1)C(=O)N1CCC[C@H]1C(=O)N[C@H](C#N)CC(=O)O [Compound 4, (S)-3-((S)-1-((S)-2-(4-amino-3-chlorobenzamido)-3,3-dimethylbutanoyl)pyrrolidine-2-carboxamido)-3-cyanopropanoic acid]
IC50 (Caspase 6): > 10000 nM
IC50 (caspase 1 [4]): 0.316 nM
Ki (caspase 1 [4]): 0.4 nM
IC50 (Caspase 14): 801 nM
IC50 (Caspase 8): 25.2 nM
degradation ([1]; acidic (pH 2), after 72 hours): 50%
aqueous stability (in words) ([1]; acidic (pH 2)): moderate to good
aqueous stability (in words) ([1]; basic (pH 8)): exceedingly stable
degradation ([1]; neutral (pH 7), after 72 hours): 50%
aqueous stability (in words) ([1]; neutral (pH 7)): moderate to good
IC50 (Caspase 5): 3.6 nM
IC50 (Caspase 9): 2.17 nM
microsomal CLint (Microsomal stability): 10.3 µL/min/mg
half-life (Microsomal stability): 2.23 h
IC50 (Caspase 7): > 10000 nM
Papp A→B [2]: 0.144 ×10⁻⁶ cm/s
Papp B→A [2]: 0.06 ×10⁻⁶ cm/s
fraction unbound [3]: 0.431
IC50 (Caspase 3): > 10000 nM
IC50 (Caspase 10): 89.7 nM
IC50 (caspase 1 [5]): 0.023 nM
IC50 (Caspase 4): 13.8 nM

CC(C)(C)[C@H](NC(=O)c1ccc(N)c(Cl)c1)C(=O)N1CCC[C@H]1C(=O)N[C@H](C#N)Cc1nnn[nH]1 [Compound 16, (S)-1-((S)-2-(4-amino-3-chlorobenzamido)-3,3-dimethylbutanoyl)-N-((S)-1-cyano-2-(1H-tetrazol-5-yl)ethyl)pyrrolidine-2-carboxamide]
IC50 (Caspase 6): > 10000 nM
IC50 (caspase 1 [4]): 20.4 nM
IC50 (Caspase 14): > 10000 nM
IC50 (Caspase 8): > 10000 nM
aqueous stability (in words) ([1]; acidic (pH 2)): resistant to degradation
aqueous stability (in words) ([1]; basic (pH 8)): resistant to degradation
aqueous stability (in words) ([1]; neutral (pH 7)): resistant to degradation
IC50 (Caspase 5): 1300 nM
IC50 (Caspase 9): 91.5 nM
microsomal CLint (Microsomal stability): 9.38 µL/min/mg
half-life (Microsomal stability): 2.47 h
IC50 (Caspase 7): > 10000 nM
Papp A→B [2]: 0.13 ×10⁻⁶ cm/s
Papp B→A [2]: 0.193 ×10⁻⁶ cm/s
fraction unbound [3]: 0.243
IC50 (Caspase 3): > 10000 nM
IC50 (Caspase 10): > 10000 nM
IC50 (caspase 1 [5]): 2.58 nM
IC50 (Caspase 4): 1380 nM
